Screening results as filed in PubChem BioAssay.
Shown are actives, neighbours in structure and some others; about 2.6% of the full set was active somewhere.
WT yeast gro inh – growth inhibition of WT strain, primary screen, mitochondrial fusion inhibitor project, WT and mutant strains, chemical genetic; AID 1362, 2008; 190,000 compounds, 2.1% hits; mitochondrial fusion phenotypic screen; inhibition, % at 10 µM; in the data active = inhibition above about 58%; tested in S. cerevisiae
TNAP inh hi DEA – human TNAP enzyme inhibitors, primary screen, biochemical, luminescent, high phosphate acceptor level, uHTS. purified TNAP, CDP-star luminescence, 1 M DEA. inhibition, % at 20 µM. 200,000 compounds, 0.03% hits;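 active = over 50% inhibition of tissue-nonspecific alkaline phosphatase at 20 µM in the single-dose screen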;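 also: plate controls were DMSO wells for no effect and EDTA-quenched wells as full inhibition for full effect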
Target sequence (P05186 whole entry, looked up): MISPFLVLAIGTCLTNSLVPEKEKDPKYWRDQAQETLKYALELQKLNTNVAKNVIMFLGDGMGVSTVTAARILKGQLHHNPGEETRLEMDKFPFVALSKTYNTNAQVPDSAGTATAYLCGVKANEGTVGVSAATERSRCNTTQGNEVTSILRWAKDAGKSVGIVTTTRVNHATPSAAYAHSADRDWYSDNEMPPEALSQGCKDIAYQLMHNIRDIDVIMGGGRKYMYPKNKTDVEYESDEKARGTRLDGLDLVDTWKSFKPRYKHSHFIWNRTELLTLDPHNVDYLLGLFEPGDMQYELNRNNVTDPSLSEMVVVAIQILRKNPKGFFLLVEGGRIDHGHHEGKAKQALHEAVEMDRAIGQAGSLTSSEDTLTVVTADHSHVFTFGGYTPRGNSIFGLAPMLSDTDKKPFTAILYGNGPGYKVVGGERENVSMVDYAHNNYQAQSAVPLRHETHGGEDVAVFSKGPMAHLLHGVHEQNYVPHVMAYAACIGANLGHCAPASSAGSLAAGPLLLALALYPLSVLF
Arbovirus anti – antivirals against arbovirus infection, primary screen, cell-based, full library, 10K replicate subset. arbovirus infection cell-based antiviral screen. inhibition, % at 10 µM. 200,000 compounds, 0.37% hits; in the data active = inhibition above about 30%
TNAP act hi DEA – TNAP activators at high phosphate acceptor level, primary screen, biochemical, luminescence, uHTS. Alkaline phosphatase, tissue-nonspecific isozyme (Homo sapiens), P05186. purified TNAP, CDP-star luminescence, 1 M DEA, 30 min; active compounds read high; 0 = EDTA background, 1 = DMSO-only activity. activation factor at 20 µM. 200,000 tested, under 10 active. AID 1136, 2008;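 active = activation factor at least 2 at 20 µM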
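Measured by: Luminescent substrate turnover signal | Test system: Human TNAP | Input: TNAP 1/800 final | Dosing: 20 µM single point | Schedule: 30 min, room temperature | Controls: EDTA wells as negative control, DMSO wells as positive control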
TNAP inh no acc – human TNAP enzyme inhibitors, primary screen, biochemical, luminescent, no phosphate acceptor, uHTS; 200,000 compounds, 0.26% hits; purified TNAP, CDP-star luminescence, 30 min; inhibition, % at 20 µM;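 active = tissue-nonspecific alkaline phosphatase inhibition above about 50% at 20 µM in the single-dose screen, limit read from the data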;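 also: 0% = DMSO negative control and 100% = EDTA positive control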
* = called active by the depositor.

SMILES | WT yeast gro inh | TNAP inh hi DEA | Arbovirus anti | TNAP act hi DEA | TNAP inh no acc
CCOc1ccccc1Nc1nnc(SC(C)C(=O)Nc2nc(-c3ccccc3)cs2)s1 (stereo not given) | -2 | 0 | 3 | 1 | -4
Cc1nc(C)c(NC(=O)OC(C)C)cc1NC(=O)OC(C)C | -20 | -1 | 10 | 1 | -10
CC12CCC(C/C1=N/NC(=O)Nc1ccccc1)C2(C)C (stereo not given) | -3 | -3 | -7 | 1 | 6
Cn1ncc2c(N3CCC(Cc4ccccc4)CC3)ncnc21 | 21 | -2 | -26 | 1 | -4
Cc1ccc(NC(=O)c2ccccc2NS(=O)(=O)c2ccc(Cl)s2)cc1 | 82* | 2 | -9 | 1 | -4
CNS(=O)(=O)c1cccc(C(=O)OCC(=O)N2CCc3ccccc3C2)c1 | 11 | -8 | -3 | 1.1 | 25
CCN(CC)C(=O)CCCC(=O)N(CC)CC | -6 | -4 | 4 | 1 | -11
CCOc1cc(S(=O)(=O)Nc2ccccc2CC)ccc1Cl | 69* | -3 | -35 | 1 | 2
COc1ccc(C2C=C(C34CC5CC(CC(C5)C3)C4)NC(=S)N2)cc1 (stereo not given) | 70* | 6 | 20 | 0.9 | 8
O=[N+]([O-])c1ccc2nc(-c3ccc(Cl)cc3)[nH]c2c1 | 63* | -2 | -13 | 1 | 30
CCc1ccc(-c2nc(CN3CCC(C(=O)N4CCN(c5ccccc5)CC4)CC3)c(C)o2)cc1 | 66* | -9 | -29 | 1.1 | -13
Cc1cc(C)c(Cn2cnc(-c3ccc([N+](=O)[O-])cc3)c2)c(C)c1 | 60* | -1 | -3 | 1 | -1
CCOc1ccc(C(c2c(NC(=O)c3ccccc3)sc(C)c2C)N2CCN(CCO)CC2)cc1 (stereo not given) | 68* | -3 | -32 | 1 | -15
Cc1cc(Cl)ccc1OCC(=O)NCCCCc1ccccc1 | 63* | -6 | 18 | 1.1 | -14
COc1ccc(NC(=O)CSc2nnnn2Cc2ccccc2)cc1 | -12 | 1 | -6 | 1 | 2
CCOC(=O)C1(CCCc2ccccc2)CCN(Cc2cnn(C)c2)CC1 | 9 | -5 | -15 | 1.1 | -11
Cc1cc(-c2ccccc2)nc(-c2ccccc2)c1C | 78* | -9 | 8 | 1.1 | -9
O=C(COc1ccccc1-c1ccccc1)NNC(=O)NC1CCCCC1 | -2 | -3 | 2 | 1 | -56
C/C(=N\Nc1cc(-c2ccccc2)nc(-c2ccccc2)n1)c1ccc(O)c(C)c1 | 92* | -1 | -35 | 1 | -1
O=C(N/N=C/c1ccc2c(c1)OCO2)c1ccc(COc2cccc3cccnc23)cc1 | -2 | -3 | -25 | 1 | -10
Cc1ccc(SCc2nc3ccccc3[nH]2)cc1 | 26 | -1 | 5 | 1 | -16
O=C(Oc1cccc(Nc2ncnc3ccccc23)c1)c1ccccc1Cl | 59* | -6 | -3 | 1.1 | -10
Cc1cc(Nc2nc(Cl)c(Cl)cc2Cl)n(-c2ccccc2)n1 | 65* | -3 | -16 | 1 | -13
C=CCN1C(=O)/C(=C/c2ccc(OC(C)=O)c(OCC)c2[N+](=O)[O-])SC1=S | 97* | 24 | -6 | 0.8 | 16
Cc1ccccc1CN(C)C(C)C(=O)Nc1ccccc1F (stereo not given) | 31 | 2 | -24 | 1 | -3
SMILES | WT yeast gro inh | TNAP inh hi DEA | Arbovirus anti | TNAP act hi DEA | TNAP inh no acc
O=C(CCN1C(=O)/C(=C/c2cccs2)SC1=S)NC1=NCCS1 | 72* | 3 | 5 | 1 | 9
CCOC(=O)c1cnc(-n2nc(C)cc2C)nc1N(CC)CC | 70* | 2 | -24 | 1 | 0
Clc1ccc(SCCOCCN2CCc3ccccc3C2)cc1 | 61* | -5 | 3 | 1.1 | -6
Cc1csc(=Nc2cccnc2)n1CC1CCCCC1 | 73* | -2 | 5 | 1 | -6
CCOC(=O)C1=C(C)NC(=S)N(C=O)C1c1ccccc1 (stereo not given) | -9 | -3 | -3 | 1 | 4
Cc1ccc2c(c1)C(CCN)C(=O)N2Cc1ccccc1 (stereo not given) | -5 | -1 | -12 | 1 | -6
COc1ccc(C2CC(=O)Nc3n[nH]c(-c4ccccc4)c32)cc1OC (stereo not given) | -12 | -1 | -1 | 1 | 64*
O=[N+]([O-])c1ccc(N/N=C2/CCCCC2c2ccccn2)cc1 (stereo not given) | 74* | 11 | -10 | 0.9 | -1
CCc1ccc(OCC(=O)Nc2cc(S(=O)(=O)CC)ccc2O)cc1 | -17 | -5 | 6 | 1 | -8
CCCC1CCC(c2ccc(C(=O)NN)cc2)CC1 (stereo not given) | 84* | -2 | -23 | 1 | -10
CCCCCCCOC(=O)c1nc(Cl)c(Cl)c(N)c1Cl | 85* | -4 | -5 | 1 | -14
Cc1c(N(C(=O)Nc2ccccc2)C2=NCC(C)S2)c(=O)n(-c2ccccc2)n1C (stereo not given) | 82* | -5 | 7 | 1 | -8
CC(=O)Nc1ccc(S(=O)(=O)NCCC(=O)OCCN2C(=O)c3ccccc3C2=O)cc1 | 73* | -10 | -7 | 1.1 | -6
CCCCCCCCCS(=O)(=O)N/N=C/c1cccc([N+](=O)[O-])c1 | 88* | -2 | -28 | 1 | 1
O=C1CCC(/C=C/c2ccccc2)=NN1Cc1ccccc1Cl | 60* | -3 | -18 | 1 | -7
CCC(=O)NC(=S)Nc1ccc(Cl)cn1 | 13 | 1 | 7 | 1 | -6
CSC(=S)N/N=C/c1ccc(N(C)C)cc1 | 66 | 1 | -12 | 1 | -15
CN(C)CCNC(=O)COc1ccc(Cl)cc1Cl | -21 | -6 | 5 | 1.1 | -10
O=C(NCc1cccnc1)c1ccc(NC(=O)c2cccc([N+](=O)[O-])c2)cc1 | -9 | -1 | -9 | 1 | -3
COc1cc(NC(=O)c2ccccc2Cl)ccc1NC(=O)c1cccs1 | 11 | -5 | 8 | 1.1 | -14
Cc1ccc2nc(Cl)c(/C=N/NC(=O)[C@H]3C[C@@H]3c3ccccc3)cc2c1 | 16 | -3 | 7 | 1 | -18
Cc1cc(N2CCN(c3ccccc3)CC2)nc(-c2ccccc2O)n1 | 26 | -6 | -29 | 1.1 | -18
CCOc1ccccc1NC(=O)CN(c1ccc(OC)cc1OC)S(=O)(=O)c1ccccc1[N+](=O)[O-] | 3 | -6 | -6 | 1.1 | 0
